{"data": "Published values pooled from the literature", "organism": "Mycolicibacterium smegmatis", "read-out": "microbial growth", "note": "Compare with care: the assays were run in different laboratories."}
{"SMILES": "CO[C@H]1/C=C/O[C@@]2(C)Oc3c(C)c(O)c4c(O)c(c(/C=N/N5CCN(C)CC5)c(O)c4c3C2=O)NC(=O)/C(C)=C\\C=C\\[C@H](C)[C@H](O)[C@@H](C)[C@@H](O)[C@@H](C)[C@H](OC(C)=O)[C@@H]1C", "method": "agar dilution", "MIC": "> 25 µg/mL"}
{"SMILES": "CC(C)CC=CC=CC(=O)NC(CC(N)=O)C(=O)NC1C(=O)NC(c2ccc(O)cc2)C(=O)NC(CCCN)C(=O)NC(C(C)O)C(=O)NC(c2ccc(O)cc2)C(=O)NC(c2ccc(O)cc2)C(=O)NC(C(C)O)C(=O)NC(Cc2ccccc2)C(=O)NC(CCCN)C(=O)NC(c2ccc(OC3OC(CO)C(O)C(O)C3OC3OC(CO)C(O)C(O)C3O)cc2)C(=O)NC(C(C)O)C(=O)NC(c2ccc(O)cc2)C(=O)NCC(=O)NC(CC(C)C)C(=O)NC(C)C(=O)NC(c2ccc(O)c(Cl)c2)C(=O)OC1C(N)=O (stereo not drawn)", "method": "resazurin", "strain": "ATCC607", "time": "72 h", "MIC": "3.25 µg/mL"}
{"SMILES": "NNC(=O)c1ccncc1", "MIC": "1 µg/mL"}
{"SMILES": "CN[C@H](CC(C)C)C(=O)N[C@H]1C(=O)N[C@@H](CC(N)=O)C(=O)N[C@H]2C(=O)N[C@H]3C(=O)N[C@H](C(=O)N[C@H](C(=O)O)c4cc(O)cc(O)c4-c4cc3ccc4O)[C@H](O)c3ccc(c(Cl)c3)Oc3cc2cc(c3O[C@@H]2O[C@H](CO)[C@@H](O)[C@H](O)[C@H]2O[C@H]2C[C@](C)(N)[C@H](O)[C@H](C)O2)Oc2ccc(cc2Cl)[C@H]1O", "method": "resazurin", "strain": "ATCC607", "time": "72 h", "MIC": "3.12 µg/mL"}
{"SMILES": "CC(C)=CCC/C(C)=C/CNCCOc1ccccc1", "MIC": "12 µg/mL"}
{"SMILES": "NC[C@H]1O[C@@H](O[C@@H]([C@H](NCCCC(=O)NCc2ccc(N3CCC(Oc4ccc(OC(F)(F)F)cc4)CC3)cc2)C(N)=O)[C@H]2O[C@@H](n3ccc(=O)[nH]c3=O)C(O)C2O)[C@H](O)[C@@H]1O (stereo partly drawn)", "strain": "ATCC607", "MIC": "0.2 µg/mL"}
{"SMILES": "CN[C@@H]1[C@@H](O)[C@@H](O[C@@H]2[C@@H](O)[C@H](O[C@H]3O[C@H]([C@@H](C)O)[C@@H](O)[C@H](O)[C@H]3N)[C@@H](N)C[C@H]2N)OC[C@]1(C)O", "method": "broth dilution", "time": "72 h", "MIC": "8 µg/mL"}
{"SMILES": "CNC(=O)c1cc(Oc2ccc(NC(=O)Nc3ccc(Cl)c(C(F)(F)F)c3)cc2)ccn1", "strain": "MC2155", "MIC": "50 µM"}
{"SMILES": "C/C(=N\\NC(=N)N)c1cccc(/C(C)=N/NC(=N)N)c1", "strain": "MC2155", "MIC": "15.6 to 31.3 µM"}
{"SMILES": "O=C(Nc1ncc([N+](=O)[O-])s1)c1ccccn1", "method": "agar dilution", "strain": "MC^2155", "MIC": "100 µM"}
{"SMILES": "CC(C)=CCC/C(C)=C/CNCCCOC1C2CC3CC(C2)CC1C3 (stereo not drawn)", "MIC": "6.2 µg/mL"}
{"SMILES": "NNC(=O)c1ccncc1", "method": "broth dilution", "strain": "ATCC607", "MIC": "> 200 µg/mL"}
{"SMILES": "CC(C)=CCC/C(C)=C/CNC(=O)COC1C2CC3CC(C2)CC1C3 (stereo not drawn)", "MIC": "6.2 µg/mL"}
{"SMILES": "CC1(C)S[C@@H]2[C@H](NC(=O)[C@H](N)c3ccccc3)C(=O)N2[C@H]1C(=O)O", "method": "resazurin", "strain": "MC^2155", "time": "24 h", "MIC": "50 µg/mL"}
{"SMILES": "CC(C)=CCC/C(C)=C/C[N+](C)(C)CCOC1C2CC3CC(C2)CC1C3.[I-] (stereo not drawn)", "MIC": "12 µg/mL"}
{"SMILES": "Cc1ccc(-c2nc3ccc(C)cn3c2CC(=O)N(C)C)cc1", "method": "broth dilution", "MIC": "> 50 µM"}
{"SMILES": "CC(C)=CCC/C(C)=C/CNCCOc1cccc2ccccc12", "MIC": "12 µg/mL"}
{"SMILES": "COC1C(O)C(n2ccc(=O)[nH]c2=O)OC1C(OC1OC(C(=O)NC2CCCCNC2=O)=CC(O)C1O)C(N)=O (stereo not drawn)", "method": "broth dilution", "strain": "ATCC607", "MIC": "6.5 µg/mL"}
